# Compound activity: PubChem BioAssay, Broad Institute
# Hits are enriched below; roughly 3% of the tested compounds scored in any of these assays.
# HSF1 activator – increases HSF-1 driven luciferase reporter signal; NIH3T3-HGL HSF-1 luciferase reporter, MG132, 8 h; 100% = twice DMSO control signal; activation, % at 9 µM; 1.7% of 300,000 active; AID 504408;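 active means mean replicate activation of at least 50% with a set share of replicates each reaching 50%; inconclusive means only one of those two conditions met; inactive means mean below 50% and too few replicates reaching it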;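 further: 0% = median of the neutral control wells and 100% = twice that signal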
# PfHsp90 yeast 2 – reduces growth (ATP signal) of yeast expressing P. falciparum Hsp90. 0.32% of 310,000 active. inhibition, % at 9.4 µM. AID 504621. S. cerevisiae expressing PfHsp90, BacTiter-Glo ATP, 48 h; yeast lacking PDR1 and PDR3 efflux regulators;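 active means every replicate shows inhibition above about 80%, whatever the replicate mean, limit read from the data; inconclusive means mean inhibition reaches the set limit but some replicate falls short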;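 further: 0% = DMSO neutral controls and 100% = 20 µM radicicol positive controls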
# CaV13 ICDI inh – Primary screen for inhibitors of IQ motif and Ca2+-dependent inactivation inhibitor domain binding in CACNA1D, Förster resonance energy transfer in living cells, …. inhibition, % at 12.3 µM. 0.098% of 340,000 active. HEK cells, CFP/YFP FRET ICDI-IQ, plate reader, 10 min; percent FRET-ratio fall versus neutral wells;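 active means mean replicate inhibition of at least 30% and at least 1% of replicates passing that level; inconclusive means only one of the two criteria is met; inactive means neither criterion is met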;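 further: 0% = median of the neutral control wells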
# T cruzi repl – blocks replication of Trypanosoma cruzi; T. cruzi beta-gal in NIH3T3, luminescence, 90 h; inhibition, % (concentration not given with the values); 1.4% of 300,000 active;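 active means mean inhibition across valid replicates above about 55%, limit read from the data; inconclusive means mean below that limit but half or more replicates reach it; inactive means mean below it, under half of replicates reach it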;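 further: signal also drops with host cell toxicity which is not excluded here; 0% = plate median of DMSO wells and 100% = zero luminescence signal; higher percent means less beta-gal luminescence so fewer parasites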
#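 System: mouse NIH/3T3 fibroblasts infected with β-gal-expressing T. cruzi Tulahuen C4 / Input: NIH/3T3 cells, 5,000 per well / Buffer or medium: Low-serum DMEM with 2% FBS / Probe or stimulus: 5000 reporter trypomastigotes per well / Schedule: ≥90 h infection period, 3 h prior cell attachment / Measured by: GalScreen luminescence, 60 min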
# Glyco luc inh – blocks N-linked glycosylation in D54 reporter cells | D54 ERlucT glycosylation luciferase reporter, 24 h; percent of 100 nM tunicamycin response | reporter increase, % at 12.5 µM | 0.23% of 360,000 active | AID 588692;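 active means mean luciferase reporter signal, scaled so untreated is 0 and the glycosylation-blocking control 100, at or above a set limit in every replicate; inconclusive means mean reaches the limit but not every replicate does; inactive means mean below the limit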;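 further: luciferase carries N-glycosylation sites so blocking glycosylation raises the light; 0% = median of neutral control wells and 100% = median of 100 nM tunicamycin wells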
# PvdQ inh – blocks Pseudomonas aeruginosa PvdQ acylase activity | inhibition, % at 10 µM | purified PvdQ acylase, fluorescence plate reader | 0.063% of 340,000 active; in the data active means inhibition above about 30%, passing the limit was not always enough; inconclusive means no clear call, values can overlap the other calls;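 further: 0% = vehicle neutral wells and 100% = reference inhibitor wells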
# Starred values were filed as active, the others as inactive; ? = inconclusive; . = no result given.
SMILES,HSF1 activator,PfHsp90 yeast 2,CaV13 ICDI inh,T cruzi repl,Glyco luc inh,PvdQ inh
COC(=O)/C=C1\OC(C2CC2)c2ccccc21 (centres undefined),.,.,-13,.,.,.
CC1CCCC(C)N1CC(O)COC1CCC(C(C)(C)C)CC1 (centres undefined),5,15,-3,35,-2,-13
COc1ccc2c(c1)Cc1c-2cc(Br)c(N)c1Br,.,.,-6,.,-4,.
COc1cccc(N=c2oc3ccccc3cc2-c2nc3ccccc3[nH]2)c1,71*,33,-5,11,-13,-2
Nc1c([N+](=O)[O-])cc2c3c(cccc13)CC2,.,.,-12,.,2,.
COc1ccc2c(c1)CC/C2=N\OC(=O)c1cccc(C)c1,65*,-34,-4,3,-3,-28
Clc1ccc(-c2nc3ccccn3c2CN2CCCCC2)cc1,52*,12,-4,32,-5,9
COC(=O)c1cccc(Nc2cc(C)n(-c3cccc(C(=O)OC)c3)c(=O)c2)c1,.,.,-9,.,.,.
Cc1ccc(N=C(NOCc2ccc(Cl)cc2Cl)c2nonc2N)c(C)c1,59*,-3,-8,?,-9,-6
COc1ccccc1/C=C/C(=O)NCC(=O)N/N=C/c1cc(Br)ccc1OC,59*,8,.,28,2,-12
Cc1cccc(OCCCC(=O)Nc2ccccc2C(F)(F)F)c1,-15,-48,-5,-5,1,-4
COc1ccccc1N1CCN(C(CNS(=O)(=O)c2cc(F)ccc2F)c2cccnc2)CC1 (centres undefined),1,-13,-46,65*,-1,-3
Nc1nc2cc(Cl)c(Br)cc2o1,.,2,-5,.,4,-8
CC[n+]1ccccc1/C=C/c1ccc(N(C)C)cc1,12,-1,-5,59*,-5,6
Cc1ccc(S(=O)(=O)N2CCN(C(=O)C(O)c3ccccc3)CC2)cc1 (centres undefined),.,.,-16,.,.,.
O=C(NCC(F)(F)F)c1csc([C@@H]2O[C@H](CO)[C@H](O)[C@H](O)[C@H]2O)n1,.,.,-10,.,1,.
O=C1c2ccccc2NC(c2cc(Cl)cc(Cl)c2O)N1CCc1ccccn1 (centres undefined),.,.,-13,.,.,.
O=[N+]([O-])c1cccc(-c2cn(-c3ccccc3)c(=S)[nH]2)c1,74*,.,-6,2,2,-3
COc1ccc(NC(=S)N(Cc2ccc(N(C)C)cc2)Cc2ccco2)cc1,91*,-20,-7,23,2,3
O=C(NCC1CCCO1)c1cc2c([nH]c3ccccc32)c(-c2cccc(Br)c2)n1 (centres undefined),34,-4,.,55*,-14,7
CCOc1cccc(/C=C/c2ccc3cccc(O)c3n2)c1OC,143*,-51,-19,84*,7,22
C#CCSc1nnc(-c2ccc(OC)cc2)o1,66*,-6,-5,-55,-4,5
Cn1c(CS(=O)Cc2c(Cl)cccc2Cl)nnc1SCc1ccc(Cl)cc1 (centres undefined),61*,-7,-4,19,-3,-4
Cc1ccccc1-n1nnnc1Sc1nnnn1-c1ccccc1,.,-21,-7,.,-16,-6
CN1CC[C@@H]2CN(S(=O)(=O)c3ccccc3)[C@H](c3ccccc3Br)C[C@@H]21,.,.,-5,.,.,.
SMILES,HSF1 activator,PfHsp90 yeast 2,CaV13 ICDI inh,T cruzi repl,Glyco luc inh,PvdQ inh
CCN1C(=O)Nc2cccc3cccc1c23,34,-33,-5,3,30*,-16
CC1=CC(C)(C)Nc2ccccc21,6,6,-1,75*,-2,-12
Nc1cc2c(cc1Br)-c1c(C(=O)O)cccc1C2O (centres undefined),.,-6,-13,.,35*,-11
CC[C@H](C)/C=C/C1=CC2=C(Cl)C(=O)[C@@]3(C)OC(=O)C(C(=O)[C@H](C)[C@@H](C)O)=C3C2=CO1,24,104*,.,9,4,-8
Cc1onc(-c2ccccc2)c1C(=O)N/N=C/c1cccc(O)c1,67*,-7,-5,-33,1,20
CCOC(=O)CN1C(=O)N(c2ccc(OC)cc2)[C@H]2CC3c4ccccc4C[C@]3(C)[C@@H](C(=O)N(C)C3CCCCC3)C[C@H]21 (some centres undefined),.,.,-4,.,.,.
Cc1ccc(N=Cc2cc(Cc3ccccc3Cl)cc([N+](=O)[O-])c2O)c(O)c1,34,111*,.,-2,4,1
CN1CCC(OC(=O)COc2ccc(Br)cc2)CC1,9,2,-4,-17,2,0
O=C(Nc1ccccc1)c1ccccc1OCc1ccc(F)cc1,21,-11,-4,9,-1,-5
COc1ccc2c(c1)CC/C2=N\OC(=O)c1ccccc1C,61*,15,-4,1,-2,9
COc1ccc2c(c1)[C@H]1[C@H](CO2)[C@H](c2ccccc2)[C@]2(C)C(=O)Nc3ccccc3C(=O)N12,.,-6,-5,.,67*,-6
CC1=CC(C)(C)Nc2ccc(OC(=O)CCN3C(=O)c4ccccc4C3=O)cc21,-1,8,-3,-14,3,-8
O=[N+]([O-])c1cc2no[n+]([O-])c2cc1N1CCCCC1,.,105*,-7,.,1,-15
COc1ccc(Nc2nc(-c3ccccc3)nc3ccccc23)cc1,4,-9,-19,42,-5,-8
COc1ccc2c(c1)[C@@]1(OCCC=C[C@H]1C)C(=O)N2Cc1ccc(Br)cc1,.,.,-2,.,.,.
Cc1ccc(CNS(=O)(=O)c2ccc(Cl)s2)cc1,.,.,-12,.,2,.
CC(C)(C)C(=O)c1c(N)[nH]c(C(=O)c2ccccc2)c1-c1ccccc1,.,.,-15,.,.,.
Cc1ccc(C2CC(c3cccs3)=NN2C(=O)CCl)cc1 (centres undefined),11,-49,-6,59*,13,-7
O=C(/C=C/c1ccc(O)c([N+](=O)[O-])c1)c1ccc2ccccc2c1,18,-19,-4,5,22,4
COc1ccc(-c2nc(-c3ccc(O)cc3O)cs2)cc1OC,68*,-28,-4,35,3,11
C=CCc1cc(Cl)ccc1OCCNCCOC,-3,-3,-3,10,0,9
CC(C)CC1NC(=O)c2cc(Cl)ccc2-n2c1nc1cc(F)ccc1c2=O (centres undefined),.,.,-11,.,.,.
Cc1ccc(NC(=S)N/N=C/c2ccc([N+](=O)[O-])s2)cc1,?,100*,-6,63*,-16,-3
